Results on 37 compounds are retold here after ChEMBL document CHEMBL1137082, “Potent and selective conformationally restricted neuronal nitric oxide synthase inhibitors” (J Med Chem, 2004).

The IC50 is the midpoint of a concentration-inhibition curve.

Where “and” joins values, the source holds several entries; their conditions need not be identical. Equal entries are not always repeated. Some results are limits rather than exact numbers.

For one assay, the target named is T1, Nitric oxide synthase 3 (Bos taurus, UniProt P29473).
T1 sequence (P29473 whole entry): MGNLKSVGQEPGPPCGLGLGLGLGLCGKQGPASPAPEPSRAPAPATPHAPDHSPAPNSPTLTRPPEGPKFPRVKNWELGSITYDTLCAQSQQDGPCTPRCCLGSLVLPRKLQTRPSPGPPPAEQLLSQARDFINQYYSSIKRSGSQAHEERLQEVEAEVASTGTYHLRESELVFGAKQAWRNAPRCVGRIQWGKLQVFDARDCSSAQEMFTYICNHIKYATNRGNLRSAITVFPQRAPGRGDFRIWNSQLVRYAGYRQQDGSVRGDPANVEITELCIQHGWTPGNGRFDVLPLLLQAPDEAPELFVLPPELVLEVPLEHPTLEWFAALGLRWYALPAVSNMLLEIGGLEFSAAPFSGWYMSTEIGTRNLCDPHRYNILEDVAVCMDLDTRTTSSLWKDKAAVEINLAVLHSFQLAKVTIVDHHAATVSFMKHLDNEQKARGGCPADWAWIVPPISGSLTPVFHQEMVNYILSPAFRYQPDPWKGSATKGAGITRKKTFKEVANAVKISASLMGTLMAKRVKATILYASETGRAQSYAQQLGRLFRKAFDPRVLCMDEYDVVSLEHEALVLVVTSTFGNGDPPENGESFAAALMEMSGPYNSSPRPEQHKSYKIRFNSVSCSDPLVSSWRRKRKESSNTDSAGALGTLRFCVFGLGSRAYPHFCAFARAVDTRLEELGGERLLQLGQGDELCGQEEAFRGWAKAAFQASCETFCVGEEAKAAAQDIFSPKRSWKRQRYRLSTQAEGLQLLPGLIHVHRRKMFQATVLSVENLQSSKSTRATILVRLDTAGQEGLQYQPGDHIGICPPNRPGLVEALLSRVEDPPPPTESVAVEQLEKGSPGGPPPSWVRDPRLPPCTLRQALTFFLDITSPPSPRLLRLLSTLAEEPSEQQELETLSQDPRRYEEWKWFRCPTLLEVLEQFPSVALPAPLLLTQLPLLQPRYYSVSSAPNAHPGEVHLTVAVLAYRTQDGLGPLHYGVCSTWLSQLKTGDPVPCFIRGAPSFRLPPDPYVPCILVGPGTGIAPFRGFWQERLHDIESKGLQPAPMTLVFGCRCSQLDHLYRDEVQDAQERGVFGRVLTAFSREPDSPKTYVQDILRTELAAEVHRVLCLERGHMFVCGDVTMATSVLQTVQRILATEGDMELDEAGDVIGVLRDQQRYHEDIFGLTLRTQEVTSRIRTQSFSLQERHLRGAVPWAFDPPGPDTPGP
Put plainly: Inhibitory activity against endothelial nitric oxide synthase (eNOS).

In assay [1] the target is T2, Nitric oxide synthase, inducible (Mus musculus) (UniProt P29477).
T2 sequence (whole entry): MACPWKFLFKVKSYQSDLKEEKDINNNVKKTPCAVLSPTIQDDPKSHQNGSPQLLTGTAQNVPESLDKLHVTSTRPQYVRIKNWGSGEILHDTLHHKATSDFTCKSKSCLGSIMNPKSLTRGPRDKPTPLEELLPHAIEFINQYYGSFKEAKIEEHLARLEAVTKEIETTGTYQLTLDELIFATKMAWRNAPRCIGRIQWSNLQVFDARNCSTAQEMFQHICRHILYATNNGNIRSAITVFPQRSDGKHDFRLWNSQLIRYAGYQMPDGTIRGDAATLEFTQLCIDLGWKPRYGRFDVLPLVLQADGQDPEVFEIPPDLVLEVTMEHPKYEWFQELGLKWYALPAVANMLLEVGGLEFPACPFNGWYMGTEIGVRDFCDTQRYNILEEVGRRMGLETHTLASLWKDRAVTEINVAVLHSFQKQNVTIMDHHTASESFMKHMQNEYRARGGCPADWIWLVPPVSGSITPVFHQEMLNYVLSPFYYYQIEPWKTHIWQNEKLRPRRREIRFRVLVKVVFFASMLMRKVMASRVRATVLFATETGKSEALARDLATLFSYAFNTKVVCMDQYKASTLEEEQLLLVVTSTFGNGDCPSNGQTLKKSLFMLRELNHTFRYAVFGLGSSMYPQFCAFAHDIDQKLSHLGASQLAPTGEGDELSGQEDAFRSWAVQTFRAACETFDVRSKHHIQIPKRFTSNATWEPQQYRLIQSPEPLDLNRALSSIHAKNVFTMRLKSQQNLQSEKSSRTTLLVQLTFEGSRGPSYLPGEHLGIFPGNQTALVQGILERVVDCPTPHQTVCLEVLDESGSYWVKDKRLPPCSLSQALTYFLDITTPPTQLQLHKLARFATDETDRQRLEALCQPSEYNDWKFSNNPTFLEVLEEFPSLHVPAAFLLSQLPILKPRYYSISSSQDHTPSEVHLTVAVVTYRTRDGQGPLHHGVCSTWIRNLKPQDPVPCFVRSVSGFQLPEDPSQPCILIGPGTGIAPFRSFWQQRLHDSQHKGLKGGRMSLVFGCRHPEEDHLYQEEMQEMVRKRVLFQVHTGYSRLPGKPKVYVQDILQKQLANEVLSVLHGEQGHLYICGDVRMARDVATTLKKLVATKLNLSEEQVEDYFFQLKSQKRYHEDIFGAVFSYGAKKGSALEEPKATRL
Put plainly: Inhibitory activity against inducible nitric oxide synthase (iNOS) at 100 uM. Also noted: scale not given: the % may be the effect or the level left. The method in brief:
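Single-point screen against murine macrophage iNOS: enzyme residual activity measured at 100 μM inhibitor. NO formation monitored by hemoglobin capture assay with a UV/vis spectrophotometer.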

Assay [2] addresses T3, Nitric oxide synthase 1 (Rattus norvegicus, UniProt P29476). Kind of assay: Inhibitory activity against neuronal nitric oxide synthase (nNOS).
The target in assay [3] is T3, Nitric oxide synthase 1. Kind of assay: Inhibitory activity against neuronal nitric oxide synthase (nNOS); Range is 50-100 uM.

T3 sequence (P29476 whole entry): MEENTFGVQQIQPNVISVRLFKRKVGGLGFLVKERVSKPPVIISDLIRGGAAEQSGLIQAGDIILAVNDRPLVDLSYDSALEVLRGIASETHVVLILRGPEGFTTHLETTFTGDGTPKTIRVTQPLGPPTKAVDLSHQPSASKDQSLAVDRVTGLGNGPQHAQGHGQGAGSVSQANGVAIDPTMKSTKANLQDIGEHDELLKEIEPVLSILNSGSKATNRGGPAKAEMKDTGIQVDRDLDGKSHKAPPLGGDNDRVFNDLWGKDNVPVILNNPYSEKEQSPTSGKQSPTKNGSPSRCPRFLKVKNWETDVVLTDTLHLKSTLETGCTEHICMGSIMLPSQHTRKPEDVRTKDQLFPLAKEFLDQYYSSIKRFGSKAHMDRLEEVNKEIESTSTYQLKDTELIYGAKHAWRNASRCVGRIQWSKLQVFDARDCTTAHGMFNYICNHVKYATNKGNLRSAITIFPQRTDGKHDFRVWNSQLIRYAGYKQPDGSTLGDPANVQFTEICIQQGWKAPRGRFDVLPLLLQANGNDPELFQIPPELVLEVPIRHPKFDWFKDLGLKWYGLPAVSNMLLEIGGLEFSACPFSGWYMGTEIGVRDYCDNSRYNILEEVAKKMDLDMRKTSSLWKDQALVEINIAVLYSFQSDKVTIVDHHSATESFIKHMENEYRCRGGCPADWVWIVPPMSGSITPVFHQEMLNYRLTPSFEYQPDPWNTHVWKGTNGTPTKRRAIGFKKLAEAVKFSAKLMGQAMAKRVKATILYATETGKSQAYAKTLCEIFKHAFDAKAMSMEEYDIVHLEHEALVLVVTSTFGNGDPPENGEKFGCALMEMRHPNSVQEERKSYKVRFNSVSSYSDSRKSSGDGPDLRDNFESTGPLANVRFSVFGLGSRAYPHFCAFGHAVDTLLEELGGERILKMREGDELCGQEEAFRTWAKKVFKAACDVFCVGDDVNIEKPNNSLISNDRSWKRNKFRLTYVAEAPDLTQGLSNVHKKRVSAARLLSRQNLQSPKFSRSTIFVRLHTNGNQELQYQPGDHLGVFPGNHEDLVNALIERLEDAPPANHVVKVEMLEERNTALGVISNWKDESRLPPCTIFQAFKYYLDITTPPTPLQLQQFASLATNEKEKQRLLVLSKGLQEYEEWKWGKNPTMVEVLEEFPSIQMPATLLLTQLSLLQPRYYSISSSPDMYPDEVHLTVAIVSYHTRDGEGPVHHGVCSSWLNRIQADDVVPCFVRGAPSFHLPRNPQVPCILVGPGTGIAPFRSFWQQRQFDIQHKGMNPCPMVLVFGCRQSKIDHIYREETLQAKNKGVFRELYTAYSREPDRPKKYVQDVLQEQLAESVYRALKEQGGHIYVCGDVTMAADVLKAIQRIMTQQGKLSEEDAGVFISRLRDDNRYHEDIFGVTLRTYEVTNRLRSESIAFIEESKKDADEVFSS

On to `N=C(NCCC[C@H](NC(=O)C1C[C@H](N)CN1)C(N)=O)N[N+](=O)[O-]` (single isomer, unassigned), for which, at Nitric oxide synthase 3, the IC50 was more than 100 µM.
`N=C(NCCC[C@@H](NC(=O)C1C[C@@H](N)CN1)C(N)=O)N[N+](=O)[O-]` (single isomer, unassigned) showed an IC50 on Nitric oxide synthase 3 of more than 100 µM.
`NC(=O)[C@@H]1C[C@H](NC(=O)[C@H](N)CCC/N=C(\N)N[N+](=O)[O-])CN1` registered an Activity in assay [1] of 96%.
Compound `N=C(NCCC[C@H](N)C(=O)N1CC(NC(=O)C(F)(F)F)C[C@@H]1C(N)=O)N[N+](=O)[O-]` (single isomer, unassigned; cis) displayed a half-maximal inhibitory concentration (IC50) against Nitric oxide synthase 3 of more than 100 µM.
Consider `CC(=N)Nc1cccc(CN)c1`, for which the IC50 at Nitric oxide synthase 3 is 0.48 µM and 1.1 µM; on Nitric oxide synthase 1 [2], 0.011 µM.
For the compound `[N-]=[N+]=NC1CN[C@@H](C(=O)N[C@H](CCCNC(=N)N[N+](=O)[O-])C(N)=O)C1` (single isomer, unassigned; trans), at Nitric oxide synthase 3, the IC50 is more than 100 µM.
With `NC(=O)[C@@H]1C[C@H](NC(=O)[C@@H](N)CCC/N=C(\N)N[N+](=O)[O-])CN1`, the Activity in assay [1] stood at 95%.
In assay [1], `NC(=O)[C@@H]1C[C@@H](NC(=O)[C@H](N)CCC/N=C(\N)N[N+](=O)[O-])CN1` came in with an Activity of 97%.
As for `NC(=O)[C@H]1CC(N)CN1C(=O)[C@@H](N)CCC/N=C(\N)N[N+](=O)[O-]` (single isomer, unassigned; trans), at Nitric oxide synthase 3, the IC50 is more than 100 µM.
For the compound `N=C(NCCC[C@@H](NC(=O)[C@H]1CC(N)CN1)C(N)=O)N[N+](=O)[O-]` (single isomer, unassigned; trans), the IC50 against Nitric oxide synthase 3 was more than 100 µM; on Nitric oxide synthase 1 [3] it was less than 100 µM.
Regarding `N=C(NCCC[C@H](N)C(=O)N1CC(N)C[C@@H]1C(N)=O)N[N+](=O)[O-]` (single isomer, unassigned; cis), the IC50 against Nitric oxide synthase 3 was more than 100 µM.
`N=C(NCCC[C@H](NC(=O)C1C[C@@H](N)CN1)C(N)=O)N[N+](=O)[O-]` (single isomer, unassigned) returned an IC50 at Nitric oxide synthase 3 of more than 100 µM.
Regarding `NC(=O)[C@H]1CC(NC(=O)C(F)(F)F)CN1C(=O)[C@H](N)CCC/N=C(/N)N[N+](=O)[O-]` (single isomer, unassigned; trans), at Nitric oxide synthase 3, the IC50 was more than 100 µM.
Take `N=C(NCCC[C@@H](N)C(=O)NC1CNC(C(N)=O)C1)N[N+](=O)[O-]` (single isomer, unassigned): the Activity in assay [1] was found to be 96%.
In turn, `[N-]=[N+]=NC1CN[C@@H](C(=O)N[C@H](CCCNC(=N)N[N+](=O)[O-])C(N)=O)C1` (single isomer, unassigned; cis) gave an IC50 on Nitric oxide synthase 3 of more than 100 µM.
As to `[N-]=[N+]=N[C@@H]1CN[C@@H](C(=O)C[C@@H](CCC/N=C(\N)N[N+](=O)[O-])C(N)=O)C1`, the half-maximal inhibitory concentration (IC50) on Nitric oxide synthase 3 was more than 100 µM; on Nitric oxide synthase 1 [3], less than 100 µM.
Take `N=C(NCCC[C@@H](NC(=O)[C@H]1CC(N)CN1)C(N)=O)N[N+](=O)[O-]` (single isomer, unassigned; cis): the results for the IC50 on Nitric oxide synthase 3 and on Nitric oxide synthase 1 [3] were more than 100 µM and less than 100 µM, respectively.
Take `[N-]=[N+]=N[C@@H]1CNC(C(=O)N[C@H](CCCNC(=N)N[N+](=O)[O-])C(N)=O)C1` (single isomer, unassigned): on Nitric oxide synthase 3, the IC50 is more than 100 µM.
Still for that read-out and setting: as for `NC(=O)C1CC(N)CN1C(=O)C(N)CCC/N=C(\N)N[N+](=O)[O-]` (stereo not given), the figure is more than 100 µM; as for `NC(=O)[C@@H]1C[C@H](N)CN1C(=O)[C@@H](N)CCC/N=C(\N)N[N+](=O)[O-]`, more than 100 µM; as for `N=C(NCCC[C@@H](N)C(=O)N1CC(NC(=O)C(F)(F)F)C[C@@H]1C(N)=O)N[N+](=O)[O-]` (single isomer, unassigned; cis), more than 100 µM.
On to `N=C(NCCC[C@H](N)C(=O)N[C@H]1CNC(C(N)=O)C1)N[N+](=O)[O-]` (single isomer, unassigned), for which, in assay [1], the Activity came out at 94%.
For `N=C(NCCC[C@H](NC(=O)[C@H]1CC(N)CN1)C(N)=O)N[N+](=O)[O-]` (single isomer, unassigned; trans), the values for the IC50 at Nitric oxide synthase 3 and against Nitric oxide synthase 1 [3] were more than 100 µM and less than 100 µM, respectively.
Consider `NC(=O)[C@@H]1C[C@@H](NC(=O)C(F)(F)F)CN1C(=O)[C@H](N)CCC/N=C(\N)N[N+](=O)[O-]`, for which the IC50 on Nitric oxide synthase 3 is more than 100 µM.
Same read-out and setting: as for `N=C(NCCC[C@@H](N)C(=O)N1CC(N)C[C@@H]1C(N)=O)N[N+](=O)[O-]` (single isomer, unassigned; trans), the figure is more than 100 µM; as for `N=C(NCCC[C@@H](NC(=O)C1C[C@H](N)CN1)C(N)=O)N[N+](=O)[O-]` (single isomer, unassigned), more than 100 µM.
For `[N-]=[N+]=N[C@H]1CNC(C(=O)N[C@H](CCCNC(=N)N[N+](=O)[O-])C(N)=O)C1` (single isomer, unassigned), the 50% inhibitory concentration (IC50) is more than 100 µM against Nitric oxide synthase 3 and less than 100 µM against Nitric oxide synthase 1 [3].
Taken in the same sequence, the figures for `N=C(NCCC[C@H](NC(=O)[C@H]1CC(N)CN1)C(N)=O)N[N+](=O)[O-]` (single isomer, unassigned; cis) were more than 100 µM and less than 100 µM.
For the compound `NC(=O)[C@@H]1C[C@H](NC(=O)C(F)(F)F)CN1C(=O)[C@@H](N)CCC/N=C(\N)N[N+](=O)[O-]`, the IC50 on Nitric oxide synthase 3 is more than 100 µM.
Still for that read-out and setting: as for `NC(=O)[C@@H]1C[C@H](NC(=O)C(F)(F)F)CN1C(=O)[C@H](N)CCC/N=C(\N)N[N+](=O)[O-]`, the figure is more than 100 µM; as for `NC(=O)[C@@H]1C[C@H](N)CN1C(=O)[C@H](N)CCC/N=C(\N)N[N+](=O)[O-]`, more than 100 µM.
As for `[N-]=[N+]=N[C@H]1CNC(C(=O)N[C@@H](CCC/N=C(\N)N[N+](=O)[O-])C(N)=O)C1` (single isomer, unassigned), the results for the IC50 against Nitric oxide synthase 3 and on Nitric oxide synthase 1 [3] were more than 100 µM and less than 100 µM, respectively.
Compound `N=C(NCCC[C@H](N)C(=O)N1CC(NC(=O)C(F)(F)F)C[C@@H]1C(N)=O)N[N+](=O)[O-]` (single isomer, unassigned; trans) yielded an IC50 on Nitric oxide synthase 3 of more than 100 µM.
As for `N=C(NCCC[C@@H](N)C(=O)N[C@H]1CNC(C(N)=O)C1)N[N+](=O)[O-]` (single isomer, unassigned), the Activity in assay [1] turned out to be 97%.
`NC(=O)[C@@H]1C[C@@H](N)CN1C(=O)[C@H](N)CCC/N=C(\N)N[N+](=O)[O-]` displayed an IC50 at Nitric oxide synthase 3 of more than 100 µM.
On the same count and under the same terms, as for `[N-]=[N+]=N[C@H]1CN[C@@H](C(=O)C[C@@H](CCC/N=C(\N)N[N+](=O)[O-])C(N)=O)C1`, the figure is more than 100 µM; as for `[N-]=[N+]=N[C@@H]1CNC(C(=O)N[C@@H](CCC/N=C(\N)N[N+](=O)[O-])C(N)=O)C1` (single isomer, unassigned), more than 100 µM.
